hiPSC survival = increases survival of single human iPS cells; actives 0.044% (n = 360,000); AID 602274; hiPSC single-cell survival, ATPlite luminescence; 100% = ROCK inhibitor wells, 0% = DMSO; survival enhancement, % at 20 µM; in the data active means survival enhancement above about 18%;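 further: cells exposed to compounds for 16 hours before the ATP read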
UBC13 polyUb = human UBC13 polyubiquitination inhibition. actives 0.47% (n = 330,000). UBC13 polyubiquitin chain formation, TR-FRET. inhibition, % at 20 µM. AID 485273. P61088; in the data active means inhibition above about 45%, passing the limit was not always enough
Target sequence (P61088 whole entry, looked up): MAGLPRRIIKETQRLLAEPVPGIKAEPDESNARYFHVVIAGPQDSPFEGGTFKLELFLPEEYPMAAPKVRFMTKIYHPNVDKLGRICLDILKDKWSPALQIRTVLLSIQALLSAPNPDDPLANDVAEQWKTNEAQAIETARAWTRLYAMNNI
Apaf1 inhib = blocks human Apaf-1 apoptosome activity; AID 489030; reconstituted apoptosome caspase-3 activity, DEVD-Rh110 fluorescence; O14727; actives 0.71% (n = 330,000); inhibition, % at 20 µM; active means inhibition of at least 40% at 20 µM
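Material: cell-free apoptosome with Apaf-1, procaspase-3 and caspase-9; Buffer or medium: Hepes pH 7.5 with detergent and BSA; Reagent: cytochrome c trigger plus (Z-DEVD)2-Rh110 caspase-3 substrate; Times: compound with Apaf-1, dATP, procaspase-3 30 min, then 50 min reaction, room temperature; Technique: Rh110 fluorescence intensity.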
MPTP inh = blocks calcium-induced mitochondrial swelling. isolated mouse mitochondria, Ca2+ swelling absorbance, 30 min. inhibition, % at 10 µM. actives 1.4% (n = 360,000);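 active means inhibition of 50% or more, scaled per plate between neutral and stimulator controls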
Granule exo inh = lytic granule exocytosis inhibition. TALL-104 LAMP-1 surface exposure, flow cytometry; cells stimulated with thapsigargin and PMA. inhibition, % at 10 µM. actives 0.66% (n = 360,000);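 active means inhibition above about 55%, limit read from the data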
beta cell repl = induces beta-cell replication in MIN6 cells | MIN6 cells proliferation, ATPlite luminescence, 48 h; cells starved in 0.2% serum; 100% = growth in 10% serum | proliferation, % at 10 µM | actives 0.29% (n = 330,000) | AID 2380;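 active means compounds whose signal lies at least 3.5 SD above the mean of all wells on their plate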
Hits are given with their value; 0 = inactive; - = no result given. Compounds with a hit are over-represented: about 3% of the library has one in this group of screens.

SMILES	hiPSC survival	UBC13 polyUb	Apaf1 inhib	MPTP inh	Granule exo inh	beta cell repl
CN(c1ccccc1)c1nc(N)c([N+](=O)[O-])c(Nc2ccccc2F)n1	0	0	0	0	76	0
O=C(Nc1ccccc1)OCCN1CCN(Cc2ccccc2)CCC1=O	0	0	0	0	0	0
O=C(NCc1ccc2c(c1)OCO2)OCc1ccccc1	-	-	-	0	0	-
Cc1nc2c(C)cccn2c(=O)c1NC(=O)c1cccc2ccccc12	0	0	0	0	0	0
C#CCOCCOCCOCCNc1nc(N2CCN(C(=O)C([C@@H](C)O)n3cc([C@@H](N)CCCCN)nn3)CC2)nc(N2CCN(C(=O)[C@H](CCCCN)n3cc([C@@H](N)[C@H](C)CC)nn3)CC2)n1 (some centres not stated)	0	104	0	0	0	0
Cc1cc2c(cc1C)-c1c(ssc1=Nc1ccc(S(N)(=O)=O)cc1)C(C)(C)N2	0	0	0	0	67	0
O=C(COC(=O)c1ccccc1C(=O)c1ccc(Cl)c([N+](=O)[O-])c1)NC1CC1	36	0	0	0	0	0
Oc1ccc(C=Nc2ccc3ncccc3c2)c(O)c1	-	0	95	-	-	0
Nc1cc(=O)[nH]c(SCc2ccc(Cl)cc2)n1	0	0	0	0	0	0
CC1CCCCC1NS(=O)(=O)c1ccc(-n2cnnn2)cc1 (configuration not stated)	0	0	0	0	0	0
Cc1ccc(OCC(=O)Nc2sc3c(c2C#N)CC(C)(C)NC3(C)C)cc1	0	0	0	0	0	0
CC(C)(C)N(Cc1ccccc1)C(=O)COC(=O)c1ccc(S(=O)(=O)N2CCOCC2)cc1	0	0	0	0	63	0
O=c1[nH]c([N+](=O)[O-])nn1C(c1ccccc1)c1ccccc1	0	0	0	0	0	0
CC(C)(C)C(=O)[C@@H]1[C@@H]2C(=O)N(c3ccc4c(c3)OCCO4)C(=O)[C@@H]2C2c3ccccc3C=CN21 (some centres not stated)	0	0	62	0	0	0
CNc1sc(C(=O)c2cccs2)c(N)c1-c1nc2ccccc2s1	0	0	0	0	65	0
O=[N+]([O-])c1ccc(Cl)c(C2Nc3cccc4cccc(c34)N2)c1	0	0	0	0	56	0
CCOc1ccc(OCC)c(NC(=O)CSc2nc3cccnc3n2C)c1	0	0	0	0	0	0
COc1ccc(N2C(=O)[C@@H]3[C@H](C2=O)[C@H]2c4ccccc4C=CN2[C@@H]3C(=O)Nc2ccccc2)cc1	0	0	67	0	0	0
CC(=O)c1cccc(CN2CCCC(C(=O)Nc3ccc(-c4ccco4)cc3)C2)c1 (configuration not stated)	0	0	0	0	0	0
O=C(O)CCNc1ccc(NCCC(=O)O)c2c1C(=O)c1ccccc1C2=O	0	0	0	0	0	0
COc1ccc(C(=O)NCCNC(=O)c2cnccn2)cc1OC	0	0	0	0	0	0
O=C1CN(S(=O)(=O)c2cc(C(=O)O)ccc2Cl)c2ccccc2N1	0	0	0	0	0	0
CN(C)CCCN(C(=O)C1=COCCO1)c1nc2ccc(Br)cc2s1	0	0	0	0	0	0
C(=C\n1nnc2ccccc21)/c1ccccn1	0	0	0	0	0	0
N#C/C(=C\c1ccc(N2CCOCC2)o1)c1ccccc1	0	0	0	0	63	0
SMILES	hiPSC survival	UBC13 polyUb	Apaf1 inhib	MPTP inh	Granule exo inh	beta cell repl
Cc1cc(-n2c(C)cc(C(=O)COc3ccc(F)c(F)c3)c2C)no1	0	0	0	0	0	0
O=C(Nc1ccc(N2CCOCC2)cc1)c1cccc(S(=O)(=O)N2CCCC2)c1	24	0	0	0	0	0
COc1ccc2[nH]c3c(=O)n(/N=C/c4ccc(OC)c(CN5CCCC5)c4)c(C)nc3c2c1	0	0	43	0	0	0
COc1ccc(CCNC(=O)c2ccc3nc(-c4ccco4)c(-c4ccco4)nc3c2)cc1OC	0	0	56	0	0	0
C/C(CCc1oc2ccccc2c1-c1ccc(C)o1)=N/O	0	0	0	0	74	0
COCc1cc(=O)n2[nH]c(SCc3ccccc3)nc2n1	0	0	0	0	0	0
COc1ccc(C(=O)c2c(C(F)(F)F)oc3c2C(=O)c2ccccc2C3=O)cc1OC	0	0	85	0	0	0
O=c1n(S(=O)(=O)c2cccc3cccnc23)c2ccccc2n1S(=O)(=O)c1cccc2cccnc12	0	0	0	0	68	0
O=C(O)c1nn(CCOc2ccc(Br)cc2)c(=O)c2ccccc12	0	0	0	0	0	0
Cc1cc(C)cc(OC(C)C(=O)Nc2ccc3c(c2)n(C)c(=O)n3C)c1 (configuration not stated)	0	0	0	0	0	0
CC(=O)N1CCN(C(c2ccccc2)c2nnnn2C(C)(C)C)CC1 (configuration not stated)	0	-	-	0	0	-
C#CCOCCOCCOCCNc1nc(N2CCN(C(=O)CCCCCCCCCCNC(=O)[C@H](CO)n3cc(CCCCCN)nn3)CC2)nc(N2CCN(C(=O)CCCCCCCCCCNC(=O)[C@H](CCCN=C(N)N)n3cc(C[C@@H](C)CC)nn3)CC2)n1	-	129	61	-	-	0
O=C(NNC(=O)c1ccncc1)Nc1cccc([N+](=O)[O-])c1	0	0	0	0	90	0
O=[N+]([O-])c1ccc(S(=O)(=O)Nc2ccncc2)cc1	0	0	0	0	0	0
Cc1ccc(N2C(=O)[C@@H]3[C@H](C2=O)C2c4ccccc4C=CN2[C@@H]3C(=O)c2ccco2)cc1 (some centres not stated)	0	-	-	0	0	-
Cc1cccc(C2Nc3ccccc3C(=O)N2CCc2ccccc2)n1 (configuration not stated)	0	0	0	0	0	0
CC(=O)c1cccc(NS(=O)(=O)N2CCOCC2)c1	0	0	0	0	0	0
CC(=O)[C@@H]1[C@@H]2C(=O)N(Cc3ccccc3)C(=O)[C@@H]2C2c3ccccc3C=CN21 (some centres not stated)	0	0	67	0	0	0
COc1ccc(NC(=O)CSc2cn[nH]n2)cc1OC	0	0	0	0	0	0
CCCNS(=O)(=O)c1cccc(C(=O)OCc2cc(=O)oc3cc(OC)ccc23)c1	0	0	0	0	70	0
COc1ccc(-c2noc(CCC(=O)NCCCN3CCN(c4ccc(F)cc4)CC3)n2)cc1	0	0	0	0	0	0
CCOC(=O)C1(CCOc2ccccc2)CCN(Cc2ccncc2)CC1	0	0	0	0	0	0

Screens: PubChem, several laboratories
